Activity calls are given as the source filed them.
Assays:
Candida albicans = assay: Antifungal activity against fluconazole-resistant Candida albicans ATCC 96901 assessed as growth inhibition at 0.8 to 100 ug/mL after 48 hrs by resazurin dye-based assay; type: functional, organism-based
How it was run: (§1)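 Broth microdilution. Inoculum from overnight liquid cultures or 2-day colonies, ~1 × 10^3 cfu per well. Compound in DMSO added to cation-adjusted Mueller Hinton II broth (bacteria) or RPMI 1640 (fungi). Incubated at 30–37 °C for 16–20 h, or 48 h for fungi.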

Pseudomonas aeruginosa = assay: Antibacterial activity against Pseudomonas aeruginosa ATCC 9028 assessed as growth inhibition at 0.8 to 100 ug/mL after 16 to 20 hrs by resazurin dye-based assay; type: functional, organism-based
How it was run: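 Broth microdilution. Test article from 1 μL DMSO in 50 μL cation-adjusted Mueller Hinton II (bacteria) or RPMI 1640 (fungi), plus ~1×10^3 cfu inoculum in the same medium. Incubated 16–20 h at 30–37 °C (48 h for fungi). MIC scored visually as the first well without growth; resazurin added for imaging.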

Staphylococcus aureus [1] = assay: Antibacterial activity against community-acquired methicillin-resistant Staphylococcus aureus USA500 assessed as growth inhibition at 0.8 to 100 ug/mL after 16 to 20 hrs by resazurin dye-based assay; type: functional, organism-based; how it was run: as §1
Staphylococcus aureus [2] = assay: Antibacterial activity against community-acquired methicillin-resistant Staphylococcus aureus BAA-1717 assessed as growth inhibition at 0.8 to 100 ug/mL after 16 to 20 hrs by resazurin dye-based assay; type: functional, organism-based; how it was run: as §1
Bacillus subtilis [3] = assay: Antibacterial activity against Bacillus subtilis HM489 assessed as cellular ATP content after 5 hrs by BacTiter-Glo assay; type: functional, organism-based; settings: HM489, 5 h
HepG2 = assay: Cytotoxicity against human HepG2 cells assessed as cellular ATP content after 48 hrs by CellTiter-Glo assay; type: cell-based; settings: HepG2, 48 h
How it was run: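 HepG2 cells exposed to compound; viability read as cellular ATP by luciferase-coupled CellTiter-Glo.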

[4] = Inhibition of Bacillus subtilis Sfp-PPTase using rhodamine-CoA/BHQ-2-YbbR as substrate preincubated for 15 mins followed by substrate addition by HTS assay
[5] = Chemical stability of the compound in PBS buffer at room temperature measured over 48 hrs by LC/MS analysis; type: physicochemical
How it was run: (§2)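 Compound held in aqueous media over pH 2–9 and in PBS and HEPES buffers, then monitored for degradation.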

[6] = Inhibition of Bacillus subtilis AcpS-PPTase using rhodamine-CoA/BHQ-2-YbbR as substrate preincubated for 15 mins followed by substrate addition by HTS assay
How it was run: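 AcpS-PPTase at 100 nM final in 50 mM HEPES-Na pH 7.6, 10 mM MgCl2, 0.01% Nonidet P-40, 0.01% BSA; compound preincubated 15 min at room temperature, then rhodamine-CoA (5 μM final) and BHQ-2-YbbR (12.5 μM final) added. Fluorescence read (525 ex/598 em) at start and after 60 min; difference gives rate.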

Bacillus subtilis [7] = assay: Antibacterial activity against Bacillus subtilis 168 assessed as disruption of cell membrane integrity at 10 times MIC after 15 mins by Syto9/propidium iodide staining-based BacLight LIVE/DEAD microscopic analysis; type: functional, organism-based; settings: subsp. subtilis str. 168
Staphylococcus aureus [8] = assay: Antibacterial activity against Staphylococcus aureus BK2395 isolated from kidney of 30 mg/kg, ip compound-treated Swiss Webster mouse septicemia model assessed as growth inhibition; type: functional, organism-based; parameters: dose 30 mg/kg
How it was run: (§3)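 Bacteria harvested from the kidneys of septic mice treated with vehicle or compound, five isolates taken per crude sample. MICs measured in parallel with the parental USA500 strain.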

Staphylococcus aureus [9] = assay: Antibacterial activity against Staphylococcus aureus BK2395 in Swiss Webster mouse septicemia model assessed as increase in survival at 30 mg/kg, ip administered 4 to 48 hrs measured 3 times daily for 14 days relative to vehicle-treated control; type: functional, organism-based; parameters: dose 30 mg/kg
How it was run: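 MRSA USA500 strain BK2395 used in a mouse sepsis model. Treated animals compared with vehicle, with vancomycin as a reference treatment; survival monitored.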

Staphylococcus aureus [10] = assay: Antibacterial activity against Staphylococcus aureus isolated from kidney of 30 mg/kg, ip compound-treated Swiss Webster mouse septicemia model assessed as growth inhibition; type: functional, organism-based; parameters: dose 30 mg/kg; how it was run: as §3
Mus musculus = assay: Toxicity in CD-1 mouse at 30 mg/kg, ip measured over 24 hrs; type: organism-based; parameters: dose 30 mg/kg, route intraperitoneal; settings: in vivo
How it was run: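 Male CD1 mice, 6–8 weeks old, given 30 mg/kg ip in 5% DMSO/10% Solutol/water. Clinical observations recorded over 24 h.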

[11] = Mean residence time required for 63.2% elimination of drug in CD-1 mouse at 3 mg/kg, iv; type: ADME, organism-based; parameters: dose 3 mg/kg, route intravenous; settings: in vivo
How it was run: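 Male CD1 mice, 6–8 weeks old, given 3 mg/kg iv as a solution in 5% DMSO/10% Solutol in water. Plasma sampled at eight time points over 24 h, in triplicate; MRT defined as time to eliminate 63.2% of the iv dose.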

[12] = Clearance in CD-1 mouse at 3 mg/kg, iv; type: ADME, organism-based; parameters: dose 3 mg/kg, route intravenous; settings: in vivo
How it was run: (§4)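 Male CD1 mice, 6–8 weeks old. Dosed iv at 3 mg/kg or ip at 30 mg/kg as a solution in 5% DMSO/10% Solutol in water. Plasma sampled in triplicate at eight time points over 24 h.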

[13] = AUC (infinity) in CD-1 mouse at 3 mg/kg, iv; type: ADME, organism-based; parameters: time infinity, dose 3 mg/kg, route intravenous; settings: plasma; how it was run: as §4
[14] = Cmax in CD-1 mouse at 3 mg/kg, iv; type: ADME, organism-based; parameters: dose 3 mg/kg, route intravenous; settings: in vivo; how it was run: as §4
[15] = Metabolic stability in mouse liver microsomes measured over 1 hr in absence of NADPH; type: ADME, Microsome
How it was run: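 Mouse liver microsomes incubated with compound without NADPH over 1 h.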

[16] = Metabolic stability in mouse plasma at 2 hrs; type: ADME, cell-free; settings: read-out: Stability
How it was run: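 Compound incubated in mouse plasma; stability measured at 2 h (Pharmaron).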

[17] = Chemical stability of the compound in aqueous media at pH 2 to 9 at room temperature measured over 5 hrs by LC/MS analysis; type: physicochemical; settings: buffer, pH 2, 5 h; how it was run: as §2
CYP2D6 = CYP2D6 (Homo sapiens, UniProt P10635); assay: Inhibition of CYP2D6 (unknown origin) using dextromethorphan as substrate at 3 uM relative to control; type: ADME; settings: probe dextromethorphan
How it was run: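 Compound at 3 μM co-incubated with CYP substrates: dextromethorphan for 2D6, 6β-hydroxytestosterone for 3A4. Percent inhibition reported; done at Pharmaron.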

Liver microsome = assay: Half life in rat liver microsomes in presence of NADPH; type: ADME
How it was run: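 Liver microsomes from mouse or rat incubated with compound in the presence of NADPH. Mouse assay done at Pharmaron.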

Bacillus subtilis [18] = assay: Antibacterial activity against Bacillus subtilis OKB105 assessed as effect on cellular density at 0.53 to 1.1 ug/mL after 28 hrs; type: functional, organism-based
How it was run: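 B. subtilis OKB105 cultured with compound at 0.53 or 1.1 µg/mL against a vehicle control. Culture density and surfactin titer sampled periodically over 28 h.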

Bacillus subtilis [19] = assay: Antibacterial activity against Bacillus subtilis OKB105 assessed as inhibition of surfactin production at 1.1 ug/mL after 28 hrs by LC-MS analysis relative to vehicle-treated control; type: functional; settings: OKB105, 28 h
How it was run: (§5)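 B. subtilis OKB105 cultures grown with sublethal compound concentrations. Culture growth and surfactin titer measured periodically over 28 h; titer expressed relative to vehicle control.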

Bacillus subtilis [20] = assay: Antibacterial activity against Bacillus subtilis OKB105 assessed as inhibition of surfactin production at 0.53 ug/mL after 28 hrs by LC-MS analysis relative to vehicle-treated control; type: functional; settings: OKB105, 28 h; how it was run: as §5

Sequence of CYP2D6 (P10635 whole entry): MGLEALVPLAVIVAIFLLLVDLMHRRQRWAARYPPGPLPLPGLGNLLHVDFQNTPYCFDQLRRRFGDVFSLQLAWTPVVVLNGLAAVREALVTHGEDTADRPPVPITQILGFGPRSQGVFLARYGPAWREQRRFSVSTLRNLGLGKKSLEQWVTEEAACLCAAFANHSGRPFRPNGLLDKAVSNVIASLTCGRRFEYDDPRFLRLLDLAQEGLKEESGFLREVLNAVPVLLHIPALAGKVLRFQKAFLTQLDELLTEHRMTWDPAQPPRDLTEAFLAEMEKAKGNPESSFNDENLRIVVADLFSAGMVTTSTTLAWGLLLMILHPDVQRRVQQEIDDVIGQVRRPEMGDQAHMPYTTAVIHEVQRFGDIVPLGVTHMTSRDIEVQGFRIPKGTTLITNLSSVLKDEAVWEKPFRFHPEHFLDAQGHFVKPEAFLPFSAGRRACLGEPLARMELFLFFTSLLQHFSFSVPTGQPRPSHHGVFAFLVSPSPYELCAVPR

COc1ccnc(NC(=S)N2CCN(c3ncc(C(F)(F)F)cc3Cl)CC2)c1
growth inhibition (GI) (Candida albicans): inactive | growth inhibition (GI) (Pseudomonas aeruginosa): inactive | growth inhibition (GI) (Staphylococcus aureus [1]): Active | growth inhibition (GI) (Staphylococcus aureus [2]): Active | IC50 (Bacillus subtilis [3]): 9.3 µM | IC50 (HepG2): ≥ 114 µM | IC50 [4]: 0.29 µM | Stability [5]: Stable | IC50 [6]: 8.1 µM | Activity (Bacillus subtilis [7]): inactive | growth inhibition (GI) (Staphylococcus aureus [8]): Active | Activity (Staphylococcus aureus [9]): inactive | growth inhibition (GI) (Staphylococcus aureus [10]): Active | Activity (Mus musculus): Non-toxic | MRT [11]: 3.4 h | clearance [12]: 7.2 mL/min/kg | AUC(0-inf) [13]: 6980 ng·h/mL | Cmax [14]: 4110 ng/mL | Stability [15]: Stable | remaining at 2 h [16]: 100% | Stability [17]: Stable | inhibition at 3 µM (CYP2D6): 25% | t1/2 (Liver microsome): > 0.5 h | Activity (Bacillus subtilis [18]): inactive | inhibition at 1.1 µg/mL (Bacillus subtilis [19]): 41% | inhibition at 0.53 µg/mL (Bacillus subtilis [20]): 33%

Reference: ChEMBL document CHEMBL3124880, “4-(3-Chloro-5-(trifluoromethyl)pyridin-2-yl)-N-(4-methoxypyridin-2-yl)piperazine-1-carbothioamide (ML267), a potent inhibitor of bacterial phosphopantetheinyl transferase that attenuates secondary metabolism and thwarts bacterial growth” (J Med Chem, 2014)
